Assay results reported in ChEMBL document CHEMBL2086354, “Testing the promiscuity of commercial kinase inhibitors against the AGC kinase group using a split-luciferase screen” (J Med Chem, 2012).
Active and inactive are the calls of the source. The rule behind the calls is not given here.

What was measured:
[1] = target: T1, Serine/threonine-protein kinase Sgk2 (Homo sapiens) (UniProt Q9HBY8); assay: Inhibition of SGK2 at 10 uM by luciferase assay
T1 sequence (whole entry): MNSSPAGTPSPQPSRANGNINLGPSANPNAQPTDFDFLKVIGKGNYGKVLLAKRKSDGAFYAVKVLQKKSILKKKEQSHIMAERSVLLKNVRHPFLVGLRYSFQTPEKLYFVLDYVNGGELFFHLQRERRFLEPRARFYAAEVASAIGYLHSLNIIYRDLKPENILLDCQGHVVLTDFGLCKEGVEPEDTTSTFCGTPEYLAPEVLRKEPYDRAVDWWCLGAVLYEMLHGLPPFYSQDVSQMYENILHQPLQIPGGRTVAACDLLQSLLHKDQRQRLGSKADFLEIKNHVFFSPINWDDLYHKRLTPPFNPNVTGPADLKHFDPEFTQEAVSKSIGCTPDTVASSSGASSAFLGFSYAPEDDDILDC
In short: (§1)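 Cell-free split-luciferase competitive binding assay. Cfluc-kinase fusion mRNA was co-translated with Fos-Nfluc mRNA in rabbit reticulocyte lysate at 30 °C for 90 min, frozen at −80 °C overnight and thawed on ice. Lysate held tracer 2 at 120 nM final and inhibitor at 10 μM final (DMSO), 1 h at room temperature. Luciferin reagent was added and luminescence read (1 s integration), in duplicate.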

[2] = target: Aurora kinase B (Homo sapiens) (UniProt Q96GD4); assay: Inhibition of Aurora kinase B at 10 uM by luciferase assay; in short: as §1
[3] = target: T2, Aurora kinase C (Homo sapiens) (UniProt Q9UQB9); assay: Inhibition of Aurora kinase C at 10 uM by luciferase assay; in short: as §1
T2 sequence (whole entry): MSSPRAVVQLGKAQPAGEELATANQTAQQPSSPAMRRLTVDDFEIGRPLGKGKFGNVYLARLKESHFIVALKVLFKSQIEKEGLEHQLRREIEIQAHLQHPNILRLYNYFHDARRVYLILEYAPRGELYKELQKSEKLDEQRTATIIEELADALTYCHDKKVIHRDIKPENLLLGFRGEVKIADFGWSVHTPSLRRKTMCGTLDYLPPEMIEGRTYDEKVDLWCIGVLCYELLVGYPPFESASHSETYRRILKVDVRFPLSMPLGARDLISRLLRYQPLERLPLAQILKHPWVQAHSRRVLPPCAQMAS

[4] = target: T3, Serine/threonine-protein kinase Sgk3 (Homo sapiens) (UniProt Q96BR1); assay: Inhibition of SGK3 at 10 uM by luciferase assay; in short: as §1
T3 sequence (whole entry): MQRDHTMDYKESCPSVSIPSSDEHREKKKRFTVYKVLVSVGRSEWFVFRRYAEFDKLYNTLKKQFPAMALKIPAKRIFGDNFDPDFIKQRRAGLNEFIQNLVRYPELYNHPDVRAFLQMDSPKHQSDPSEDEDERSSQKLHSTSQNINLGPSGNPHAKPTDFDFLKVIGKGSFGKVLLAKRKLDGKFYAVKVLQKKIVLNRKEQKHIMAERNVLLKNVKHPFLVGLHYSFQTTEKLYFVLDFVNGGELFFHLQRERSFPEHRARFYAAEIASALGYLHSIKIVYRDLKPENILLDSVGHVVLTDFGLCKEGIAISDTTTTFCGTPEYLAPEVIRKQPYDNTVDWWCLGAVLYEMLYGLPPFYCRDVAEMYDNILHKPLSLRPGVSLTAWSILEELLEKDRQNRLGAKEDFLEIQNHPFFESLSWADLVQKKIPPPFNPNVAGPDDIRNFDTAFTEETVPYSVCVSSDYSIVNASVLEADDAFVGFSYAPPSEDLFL

[5] = Inhibition of Protein kinase A at 10 uM by luciferase assay; in short: as §1
[6] = target: Protein kinase C eta type (Homo sapiens) (UniProt P24723); assay: Inhibition of Protein kinase C eta type at 10 uM by luciferase assay; in short: as §1
[7] = target: Protein kinase C theta type (Homo sapiens) (UniProt Q04759); assay: Inhibition of Protein kinase C theta type at 10 uM by luciferase assay; in short: as §1
[8] = target: T4, cAMP-dependent protein kinase catalytic subunit PRKX (Homo sapiens) (UniProt P51817); assay: Inhibition of PRKX at 10 uM by luciferase assay; in short: as §1
T4 sequence (whole entry): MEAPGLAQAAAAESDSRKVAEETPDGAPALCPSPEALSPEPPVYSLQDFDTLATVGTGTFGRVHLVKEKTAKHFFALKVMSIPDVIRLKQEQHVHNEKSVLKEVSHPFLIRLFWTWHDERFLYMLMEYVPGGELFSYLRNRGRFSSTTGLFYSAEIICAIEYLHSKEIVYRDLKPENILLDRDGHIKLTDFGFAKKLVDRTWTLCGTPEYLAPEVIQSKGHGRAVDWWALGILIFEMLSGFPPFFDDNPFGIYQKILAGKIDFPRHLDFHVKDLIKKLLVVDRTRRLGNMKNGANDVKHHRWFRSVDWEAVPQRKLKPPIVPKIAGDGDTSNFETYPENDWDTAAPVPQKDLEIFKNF

[9] = target: Protein kinase C delta type (Homo sapiens) (UniProt Q05655); assay: Inhibition of Protein kinase C delta type at 10 uM by luciferase assay
In short: (§2)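 Cell-free split-firefly-luciferase competitive binding assay: Cfluc-kinase fusion mRNA co-translated with Fos-Nfluc mRNA in rabbit reticulocyte lysate, 30 °C for 90 min, then frozen at −80 °C and thawed on ice. Luminescence read after luciferin reagent, in duplicate. Percent inhibition = 1 − (background-subtracted signal ÷ DMSO positive control).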

[10] = target: T5, Protein kinase C epsilon type (Homo sapiens) (UniProt Q02156); assay: Inhibition of Protein kinase C epsilon type at 10 uM by luciferase assay; in short: as §2
T5 sequence (whole entry): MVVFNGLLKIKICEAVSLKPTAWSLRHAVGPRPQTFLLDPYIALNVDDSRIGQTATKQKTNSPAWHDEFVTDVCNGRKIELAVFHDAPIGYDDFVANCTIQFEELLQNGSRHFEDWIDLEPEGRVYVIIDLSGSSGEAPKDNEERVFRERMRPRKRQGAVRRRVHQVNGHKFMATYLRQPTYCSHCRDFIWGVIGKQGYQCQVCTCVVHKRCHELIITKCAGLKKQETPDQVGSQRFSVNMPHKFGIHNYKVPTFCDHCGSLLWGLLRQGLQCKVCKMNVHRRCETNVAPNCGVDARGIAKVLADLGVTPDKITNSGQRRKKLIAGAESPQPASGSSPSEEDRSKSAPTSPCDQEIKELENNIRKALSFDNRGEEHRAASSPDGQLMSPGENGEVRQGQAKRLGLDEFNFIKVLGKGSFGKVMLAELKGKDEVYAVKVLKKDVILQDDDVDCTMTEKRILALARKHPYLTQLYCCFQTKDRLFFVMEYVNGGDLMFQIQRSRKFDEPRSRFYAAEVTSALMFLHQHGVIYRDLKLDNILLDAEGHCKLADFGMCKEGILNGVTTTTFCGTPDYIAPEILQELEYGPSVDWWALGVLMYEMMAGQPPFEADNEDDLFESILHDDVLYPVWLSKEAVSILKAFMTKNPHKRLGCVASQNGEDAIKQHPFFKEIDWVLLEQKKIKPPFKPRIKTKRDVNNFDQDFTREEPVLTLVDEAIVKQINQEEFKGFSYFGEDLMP

[11] = target: Protein kinase C gamma type (Homo sapiens) (UniProt P05129); assay: Inhibition of Protein kinase C gamma type at 10 uM by luciferase assay; in short: as §2
[12] = target: RAC-alpha serine/threonine-protein kinase (Homo sapiens) (UniProt P31749); assay: Inhibition of AKT1 at 10 uM by luciferase assay; in short: as §2
[13] = target: RAC-beta serine/threonine-protein kinase (Homo sapiens) (UniProt P31751); assay: Inhibition of AKT2 at 10 uM by luciferase assay; in short: as §2
[14] = target: RAC-gamma serine/threonine-protein kinase (Homo sapiens) (UniProt Q9Y243); assay: Inhibition of AKT3 at 10 uM by luciferase assay; in short: as §2
[15] = target: Serine/threonine-protein kinase 32B (Homo sapiens) (UniProt Q9NY57); assay: Inhibition of STK32B at 10 uM by luciferase assay; in short: as §1
[16] = target: T6, Myotonin-protein kinase (Homo sapiens) (UniProt Q09013); assay: Inhibition of DMPK at 10 uM by luciferase assay; in short: as §1
T6 sequence (whole entry): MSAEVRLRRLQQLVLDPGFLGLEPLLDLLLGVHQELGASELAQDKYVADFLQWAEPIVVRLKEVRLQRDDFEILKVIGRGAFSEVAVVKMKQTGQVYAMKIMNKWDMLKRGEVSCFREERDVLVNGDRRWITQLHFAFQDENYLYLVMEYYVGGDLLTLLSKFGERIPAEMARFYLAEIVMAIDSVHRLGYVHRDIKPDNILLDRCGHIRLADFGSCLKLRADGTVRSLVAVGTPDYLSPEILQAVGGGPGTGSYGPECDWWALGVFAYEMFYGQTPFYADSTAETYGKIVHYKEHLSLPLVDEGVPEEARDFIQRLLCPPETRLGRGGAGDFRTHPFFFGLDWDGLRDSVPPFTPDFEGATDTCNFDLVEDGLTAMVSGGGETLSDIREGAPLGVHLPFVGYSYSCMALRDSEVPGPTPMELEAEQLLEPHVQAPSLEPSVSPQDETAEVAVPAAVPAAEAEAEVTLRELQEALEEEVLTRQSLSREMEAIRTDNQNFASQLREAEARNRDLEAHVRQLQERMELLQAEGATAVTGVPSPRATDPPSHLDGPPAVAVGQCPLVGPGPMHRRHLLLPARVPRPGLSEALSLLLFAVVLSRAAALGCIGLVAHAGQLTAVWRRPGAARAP

Sequence of Serine/threonine-protein kinase 32B (Homo sapiens) (Q9NY57 whole entry): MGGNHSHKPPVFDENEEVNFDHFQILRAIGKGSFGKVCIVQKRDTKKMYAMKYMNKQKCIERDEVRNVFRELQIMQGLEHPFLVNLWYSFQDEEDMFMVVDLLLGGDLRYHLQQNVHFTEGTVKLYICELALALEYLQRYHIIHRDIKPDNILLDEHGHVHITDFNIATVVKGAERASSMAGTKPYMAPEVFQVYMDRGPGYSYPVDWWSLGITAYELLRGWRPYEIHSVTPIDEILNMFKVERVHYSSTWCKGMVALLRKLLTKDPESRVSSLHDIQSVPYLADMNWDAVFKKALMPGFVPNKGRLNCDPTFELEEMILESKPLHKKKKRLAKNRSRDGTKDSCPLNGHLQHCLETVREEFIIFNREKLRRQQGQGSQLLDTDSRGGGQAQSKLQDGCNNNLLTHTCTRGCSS
Sequence of Protein kinase C eta type (Homo sapiens) (P24723 whole entry): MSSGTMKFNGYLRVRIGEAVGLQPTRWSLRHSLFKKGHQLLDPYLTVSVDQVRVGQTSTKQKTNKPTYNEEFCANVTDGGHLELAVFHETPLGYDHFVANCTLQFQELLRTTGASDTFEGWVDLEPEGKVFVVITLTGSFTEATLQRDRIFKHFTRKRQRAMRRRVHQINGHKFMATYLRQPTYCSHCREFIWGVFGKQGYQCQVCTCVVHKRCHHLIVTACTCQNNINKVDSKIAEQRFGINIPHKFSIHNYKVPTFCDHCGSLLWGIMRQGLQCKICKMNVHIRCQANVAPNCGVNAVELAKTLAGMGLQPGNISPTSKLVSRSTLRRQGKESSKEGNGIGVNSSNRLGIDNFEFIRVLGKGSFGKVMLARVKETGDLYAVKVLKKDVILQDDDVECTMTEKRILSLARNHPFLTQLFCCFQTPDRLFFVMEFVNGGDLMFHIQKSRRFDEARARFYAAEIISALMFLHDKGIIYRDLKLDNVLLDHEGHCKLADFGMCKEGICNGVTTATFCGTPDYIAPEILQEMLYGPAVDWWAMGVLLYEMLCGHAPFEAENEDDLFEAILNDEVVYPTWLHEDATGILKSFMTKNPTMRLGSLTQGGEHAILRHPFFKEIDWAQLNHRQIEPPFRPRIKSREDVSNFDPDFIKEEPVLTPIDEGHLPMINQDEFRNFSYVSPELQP
Sequence of Aurora kinase B (Homo sapiens) (Q96GD4 whole entry): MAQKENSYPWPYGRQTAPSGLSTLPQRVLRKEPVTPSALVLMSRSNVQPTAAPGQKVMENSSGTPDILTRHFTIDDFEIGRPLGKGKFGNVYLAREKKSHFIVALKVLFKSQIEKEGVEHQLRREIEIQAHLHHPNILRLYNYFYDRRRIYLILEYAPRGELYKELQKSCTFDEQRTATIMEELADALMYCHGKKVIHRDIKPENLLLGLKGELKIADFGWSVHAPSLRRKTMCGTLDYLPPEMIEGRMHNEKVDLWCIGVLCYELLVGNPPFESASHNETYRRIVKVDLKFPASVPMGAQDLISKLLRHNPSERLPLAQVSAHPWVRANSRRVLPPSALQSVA
Sequence of Protein kinase C theta type (Homo sapiens) (Q04759 whole entry, looked up): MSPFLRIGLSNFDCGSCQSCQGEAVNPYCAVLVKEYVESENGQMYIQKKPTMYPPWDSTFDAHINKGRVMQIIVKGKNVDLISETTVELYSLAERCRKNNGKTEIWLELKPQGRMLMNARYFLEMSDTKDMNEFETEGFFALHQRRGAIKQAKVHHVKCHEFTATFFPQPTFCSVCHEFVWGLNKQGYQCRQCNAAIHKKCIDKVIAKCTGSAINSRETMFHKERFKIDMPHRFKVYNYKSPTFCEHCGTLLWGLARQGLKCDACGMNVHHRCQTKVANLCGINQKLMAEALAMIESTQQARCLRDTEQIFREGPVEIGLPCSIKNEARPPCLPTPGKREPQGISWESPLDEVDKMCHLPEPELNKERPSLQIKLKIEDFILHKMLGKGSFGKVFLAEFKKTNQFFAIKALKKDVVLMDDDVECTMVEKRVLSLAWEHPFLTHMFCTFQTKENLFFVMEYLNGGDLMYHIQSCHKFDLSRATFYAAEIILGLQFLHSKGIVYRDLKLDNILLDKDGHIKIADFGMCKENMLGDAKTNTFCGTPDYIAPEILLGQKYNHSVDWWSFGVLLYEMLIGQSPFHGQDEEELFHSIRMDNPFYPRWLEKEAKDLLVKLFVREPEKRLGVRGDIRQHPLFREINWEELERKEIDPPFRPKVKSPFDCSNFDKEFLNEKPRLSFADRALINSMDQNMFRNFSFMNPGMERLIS
Sequence of RAC-gamma serine/threonine-protein kinase (Homo sapiens) (Q9Y243 whole entry): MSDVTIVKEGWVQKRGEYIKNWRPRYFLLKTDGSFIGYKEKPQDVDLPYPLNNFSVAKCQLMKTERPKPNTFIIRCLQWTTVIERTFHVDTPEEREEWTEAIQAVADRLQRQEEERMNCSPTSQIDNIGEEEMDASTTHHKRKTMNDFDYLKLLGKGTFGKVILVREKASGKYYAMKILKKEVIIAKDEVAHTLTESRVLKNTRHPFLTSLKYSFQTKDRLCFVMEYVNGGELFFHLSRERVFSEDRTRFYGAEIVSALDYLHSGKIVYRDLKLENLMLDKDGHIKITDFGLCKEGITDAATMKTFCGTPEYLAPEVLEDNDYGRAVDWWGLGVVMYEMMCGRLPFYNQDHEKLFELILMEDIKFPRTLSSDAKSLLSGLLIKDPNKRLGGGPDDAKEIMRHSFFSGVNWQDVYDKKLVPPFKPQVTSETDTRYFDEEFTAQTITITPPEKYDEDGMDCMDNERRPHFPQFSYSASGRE
Sequence of RAC-beta serine/threonine-protein kinase (Homo sapiens) (P31751 whole entry): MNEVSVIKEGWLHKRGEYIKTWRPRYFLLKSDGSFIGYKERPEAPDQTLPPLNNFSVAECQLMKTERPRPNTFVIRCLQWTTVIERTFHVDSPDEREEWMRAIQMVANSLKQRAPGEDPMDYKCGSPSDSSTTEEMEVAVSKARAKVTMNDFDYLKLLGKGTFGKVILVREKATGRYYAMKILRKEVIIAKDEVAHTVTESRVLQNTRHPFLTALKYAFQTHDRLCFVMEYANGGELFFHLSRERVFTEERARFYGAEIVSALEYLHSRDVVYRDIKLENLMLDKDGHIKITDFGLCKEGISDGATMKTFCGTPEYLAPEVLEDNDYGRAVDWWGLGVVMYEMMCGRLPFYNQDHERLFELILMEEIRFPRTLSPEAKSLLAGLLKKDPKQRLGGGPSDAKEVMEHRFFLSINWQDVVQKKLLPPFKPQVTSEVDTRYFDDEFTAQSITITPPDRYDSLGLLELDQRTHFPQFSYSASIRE
Sequence of Protein kinase C delta type (Homo sapiens) (Q05655 whole entry, looked up, the tested form may be a part): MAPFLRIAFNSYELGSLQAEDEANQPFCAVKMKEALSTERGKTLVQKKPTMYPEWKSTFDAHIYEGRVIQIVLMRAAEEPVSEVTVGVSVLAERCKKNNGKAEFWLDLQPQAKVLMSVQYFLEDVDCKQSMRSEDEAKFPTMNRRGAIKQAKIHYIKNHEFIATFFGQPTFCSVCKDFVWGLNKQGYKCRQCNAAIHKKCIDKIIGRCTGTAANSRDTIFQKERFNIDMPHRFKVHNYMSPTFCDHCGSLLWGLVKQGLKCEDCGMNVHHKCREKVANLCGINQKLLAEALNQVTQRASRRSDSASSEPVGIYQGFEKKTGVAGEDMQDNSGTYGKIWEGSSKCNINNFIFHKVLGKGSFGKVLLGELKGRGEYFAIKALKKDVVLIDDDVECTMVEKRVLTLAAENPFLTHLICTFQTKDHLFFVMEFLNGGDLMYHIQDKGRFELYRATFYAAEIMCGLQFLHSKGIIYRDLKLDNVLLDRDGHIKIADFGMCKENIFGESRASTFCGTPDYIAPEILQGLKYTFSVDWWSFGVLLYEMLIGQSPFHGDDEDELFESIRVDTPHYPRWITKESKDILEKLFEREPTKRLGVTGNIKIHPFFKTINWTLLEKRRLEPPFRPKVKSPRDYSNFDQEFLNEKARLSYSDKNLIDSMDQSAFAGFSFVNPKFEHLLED
Sequence of RAC-alpha serine/threonine-protein kinase (Homo sapiens) (P31749 whole entry): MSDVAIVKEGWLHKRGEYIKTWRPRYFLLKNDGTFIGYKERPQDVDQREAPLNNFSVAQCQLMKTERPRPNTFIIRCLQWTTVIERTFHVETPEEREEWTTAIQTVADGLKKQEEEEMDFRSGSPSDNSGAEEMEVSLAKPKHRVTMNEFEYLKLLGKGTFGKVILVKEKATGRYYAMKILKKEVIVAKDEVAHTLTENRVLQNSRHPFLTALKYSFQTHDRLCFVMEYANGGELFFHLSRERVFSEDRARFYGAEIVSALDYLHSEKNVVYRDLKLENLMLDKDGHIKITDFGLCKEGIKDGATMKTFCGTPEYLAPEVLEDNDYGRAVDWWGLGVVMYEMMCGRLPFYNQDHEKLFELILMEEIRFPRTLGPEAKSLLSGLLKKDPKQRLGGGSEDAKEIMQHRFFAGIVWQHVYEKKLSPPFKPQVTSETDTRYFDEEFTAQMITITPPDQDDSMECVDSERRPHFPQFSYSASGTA

Compound: O=C1NC(=O)c2c1c1c3ccccc3n3c1c1c2c2ccccc2n1C1CCC3O1
- inhibition [1]: > 60%

Compound: COc1cc2c(Nc3ccc(NC(=O)c4ccccc4)cc3)ncnc2cc1OCCCN1CCOCC1
- inhibition [2]: > 50%
- inhibition [3]: > 50%

Compound: O=S(=O)(NCCNC/C=C/c1ccc(Br)cc1)c1cccc2cnccc12
- inhibition [1]: 20%
- inhibition [4]: 20%
- inhibition [5]: > 65%
- inhibition [6]: 20%
- inhibition [7]: 20%
- inhibition [8]: > 65%

Compound: Cn1cc(C2=C(c3cn(CCCSC(=N)N)c4ccccc34)C(=O)NC2=O)c2ccccc21
- inhibition [9]: 47%
- inhibition [10]: 47%
- inhibition [11]: 47%
- inhibition [6]: 47%
- inhibition [7]: 47%

Compound: Cc1[nH]c(/C=C2\C(=O)Nc3ccc(S(=O)(=O)Cc4c(Cl)cccc4Cl)cc32)c(C)c1C(=O)N1CCC[C@@H]1CN1CCCC1
- inhibition [2]: > 25%
- inhibition [3]: > 25%

Compound: NC(=O)Nc1sc(-c2ccc(F)cc2)cc1C(N)=O
- inhibition [2]: > 25%
- inhibition [3]: > 25%
- inhibition [6]: Active

Compound: O=S(=O)(c1cccc2c(Cl)cccc12)N1CCCNCC1
- inhibition [8]: inactive

Compound: Fc1ccc(Cl)cc1-c1nc(Nc2ccncc2)c2nccnc2n1
- inhibition [12]: > 25%
- inhibition [13]: > 25%
- inhibition [14]: > 25%
- inhibition [10]: > 25%
- inhibition [6]: > 25%
- inhibition [7]: > 25%

Compound: O=C1NC(=O)c2c1c1c3ccccc3[nH]c1c1[nH]c3ccccc3c21
- inhibition [12]: inactive
- inhibition [13]: inactive
- inhibition [14]: inactive
- inhibition [9]: inactive
- inhibition [10]: inactive
- inhibition [11]: inactive

Compound: O=S(=O)(c1cccc2cnccc12)N1CCCNCC1
- inhibition [5]: Active
- inhibition [8]: Active

Compound: CO[C@@H]1[C@H](N(C)C(=O)c2ccccc2)C[C@H]2O[C@]1(C)n1c3ccccc3c3c4c(c5c6ccccc6n2c5c31)C(=O)NC4
- inhibition [15]: Active

Compound: O=S(=O)(c1cccc2c(O)nccc12)N1CCCNCC1
- inhibition [8]: Active

Compound: CN(C)CCCn1cc(C2=C(c3c[nH]c4ccccc34)C(=O)NC2=O)c2ccccc21
- inhibition [11]: inactive
- inhibition [6]: inactive
- inhibition [7]: inactive

Compound: O=C1NC(=O)c2cc(Nc3ccc(F)cc3)c(Nc3ccc(F)cc3)cc21
- inhibition [16]: 30%
- inhibition [11]: 22%

Compound: CC(C)(C)n1nc(-c2ccc(Cl)cc2)c2c(N)ncnc21
- inhibition [15]: > 40%
- inhibition [16]: 32%
- inhibition [5]: 19%

Compound: Cc1ccc(-c2nn(C(C)(C)C)c3ncnc(N)c23)cc1
- inhibition [15]: > 40%
- inhibition [16]: 32%
- inhibition [5]: 19%

Compound: C[C@@H](N)[C@H]1CC[C@H](C(=O)Nc2ccncc2)CC1
- inhibition [8]: Active

Compound: COc1cc2ncn(-c3cc(OCc4ccccc4C(F)(F)F)c(C(N)=O)s3)c2cc1OC
- inhibition [2]: > 25%
- inhibition [3]: > 25%

Compound: O=C(c1ccc(Nc2nccc(-c3cc4ccccc4s3)n2)cc1)N1CCC(N2CCCC2)CC1
- inhibition [1]: > 60%
- inhibition [4]: > 60%
- inhibition [2]: > 29%
- inhibition [10]: > 29%
- inhibition [6]: 83%
- inhibition [7]: > 29%
- inhibition [8]: > 29%
